≈ marks a conversion by molar mass, not a printed value. Calls of active or inactive are those of the source. The rule behind the calls is not given here.

For the first assay, the system named is Staphylococcus aureus. As to the kind of experiment: Antibacterial activity against Staphylococcus aureus NCTC 6571 strain. The format is functional.
Conditions: not given
`CC(=O)Nc1nc(C(=O)Nc2cc(C(=O)Nc3cc(C(=O)NCCCN(C)C)n(C)c3)n(C)c2)c(C(C)C)s1` had an MIC of 70 µM (≈ 39 µg/mL).

Consider `CC(=O)Nc1cc(C(=O)Nc2cc(C(=O)Nc3cc(C(=O)NCCCN(C)C)n(C)c3)n(C)c2)c(C)s1`, for which the MIC is given as 156 µM (not active) (≈ 82.3 µg/mL).

In the case of `COc1cccc(C(=O)Nc2nc(C(=O)Nc3cc(C(=O)Nc4cc(C(=O)NCCCN(C)C)n(C)c4)n(C)c3)c(C(C)C)s2)c1`, the MIC stood at 32.7 µM (≈ 21.2 µg/mL).

The next assay deals with Staphylococcus aureus. As to the kind of experiment: Antibacterial activity against MRSA PHLS M1 strain; na = not active. The format is functional, organism-based.
Conditions: not given
With `CC(=O)Nc1cc(C(=O)Nc2cc(C(=O)Nc3cc(C(=O)NCCCN(C)C)n(C)c3)n(C)c2)c(C)s1`, the MIC result is “inactive”.

Another assay deals with Aspergillus nidulans. As to the kind of experiment: Antifungal activity against Aspergillus nidulans CABI 0160037 strain; na = not active. The format is functional.
Conditions: not given
For the compound `CC(C)n1cc(NC(=O)c2cc(NC=O)cn2C)cc1C(=O)Nc1cc(C(=O)NCCCN(C)C)n(C)c1`, the MIC result is “inactive”.

As for `CC(=O)Nc1cc(C(=O)Nc2cc(C(=O)Nc3cc(C(=O)NCCCN(C)C)n(C)c3)n(C)c2)c(C)s1`, the MIC entry is “inactive”.

Another assay has as its system Enterococcus faecalis. As to the kind of experiment: Antibacterial activity against Streptococcus faecalis NCTC 775 strain; na = not active. In kind it is functional, organism-based.
Conditions: not given
Regarding `CC(=O)Nc1cc(C(=O)Nc2cc(C(=O)Nc3cc(C(=O)NCCCN(C)C)n(C)c3)n(C)c2)c(C)s1`, the MIC entry is “inactive”.

Another assay deals with Enterococcus faecalis. As to the kind of experiment: Antibacterial activity against Streptococcus faecalis NCTC 775 strain. The format is functional.
Conditions: not given
Regarding `CC(C)n1cc(NC(=O)c2cc(NC=O)cn2C)cc1C(=O)Nc1cc(C(=O)NCCCN(C)C)n(C)c1`, the MIC is 157 µM (≈ 82.4 µg/mL).

As for `CC(=O)Nc1nc(C(=O)Nc2cc(C(=O)Nc3cc(C(=O)NCCCN(C)C)n(C)c3)n(C)c2)c(C(C)C)s1`, 74.5 µM (≈ 41.5 µg/mL) was the least that counted as inhibitory (MIC).

In turn, `COc1cccc(C(=O)Nc2nc(C(=O)Nc3cc(C(=O)Nc4cc(C(=O)NCCCN(C)C)n(C)c4)n(C)c3)c(C(C)C)s2)c1` had an MIC of 32.7 µM (≈ 21.2 µg/mL).

A further assay relates to Escherichia coli. As to the kind of experiment: Antibacterial activity against Escherichia coli NCTC 9001 strain. In kind it is functional, organism-based.
Conditions: not given
As to `CC(C)n1cc(NC(=O)c2cc(NC=O)cn2C)cc1C(=O)Nc1cc(C(=O)NCCCN(C)C)n(C)c1`, the MIC result was “inactive”.

Turning to `CC(=O)Nc1cc(C(=O)Nc2cc(C(=O)Nc3cc(C(=O)NCCCN(C)C)n(C)c3)n(C)c2)c(C)s1`, the MIC entry was “inactive”.

A further assay relates to Mycolicibacterium fortuitum. As to the kind of experiment: Antibacterial activity against Mycobacterium fortuitum NCTC 10394 strain; na = not active. The format is functional, organism-based.
Conditions: not given
`CC(C)n1cc(NC(=O)c2cc(NC=O)cn2C)cc1C(=O)Nc1cc(C(=O)NCCCN(C)C)n(C)c1`: the MIC entry was “inactive”.

Take `CC(=O)Nc1cc(C(=O)Nc2cc(C(=O)Nc3cc(C(=O)NCCCN(C)C)n(C)c3)n(C)c2)c(C)s1`: the MIC entry was “inactive”.

In another assay the test system is Mycolicibacterium fortuitum. As to the kind of experiment: Antibacterial activity against Mycobacterium fortuitum NCTC 10394 strain. In kind it is functional.
Conditions: not given
With `CC(=O)Nc1nc(C(=O)Nc2cc(C(=O)Nc3cc(C(=O)NCCCN(C)C)n(C)c3)n(C)c2)c(C(C)C)s1`, the MIC is 74.6 µM (≈ 41.5 µg/mL).

As to `COc1cccc(C(=O)Nc2nc(C(=O)Nc3cc(C(=O)Nc4cc(C(=O)NCCCN(C)C)n(C)c4)n(C)c3)c(C(C)C)s2)c1`, the minimum inhibitory concentration (MIC) came out at 65.5 µM (≈ 42.5 µg/mL).

The test system of another assay is Staphylococcus aureus. As to the kind of experiment: Antibacterial activity against Staphylococcus aureus NCTC 6571 strain; na = not active.
Conditions: not given
The format is functional, organism-based.
With `CC(C)n1cc(NC(=O)c2cc(NC=O)cn2C)cc1C(=O)Nc1cc(C(=O)NCCCN(C)C)n(C)c1`, the MIC entry is “inactive”.

The subject of another assay is Enterobacter cloacae. The experiment in a line: Antibacterial activity against Enterobacter cloacae NCTC 10005 strain. In kind it is functional, organism-based.
Conditions: not given
For the compound `CC(C)n1cc(NC(=O)c2cc(NC=O)cn2C)cc1C(=O)Nc1cc(C(=O)NCCCN(C)C)n(C)c1`, the MIC entry is “inactive”.

Regarding `CC(=O)Nc1cc(C(=O)Nc2cc(C(=O)Nc3cc(C(=O)NCCCN(C)C)n(C)c3)n(C)c2)c(C)s1`, the MIC result is “inactive”.

The test system of another assay is Aspergillus nidulans. The experiment in a line: Antifungal activity against Aspergillus nidulans CABI 0160037 strain.
Conditions: not given
In kind it is functional.
In the case of `COc1cccc(C(=O)Nc2nc(C(=O)Nc3cc(C(=O)Nc4cc(C(=O)NCCCN(C)C)n(C)c4)n(C)c3)c(C(C)C)s2)c1`, it took 131 µM (≈ 85 µg/mL) to inhibit growth (MIC).

System in the next assay: not listed separately
As to the kind of experiment: Antifungal activity against Candida albicans NCPF 3179 strain; na = not active. The format is functional.
Conditions: not given
With `CC(C)n1cc(NC(=O)c2cc(NC=O)cn2C)cc1C(=O)Nc1cc(C(=O)NCCCN(C)C)n(C)c1`, the MIC result is “inactive”.

As to `CC(=O)Nc1cc(C(=O)Nc2cc(C(=O)Nc3cc(C(=O)NCCCN(C)C)n(C)c3)n(C)c2)c(C)s1`, the MIC entry is “inactive”.

A further assay concerns Candida albicans. The experiment in a line: Antifungal activity against Candida albicans NCPF 3179 strain. In kind it is functional. To be noted: Candida albicans; read-out: MIC.
As for `CC(=O)Nc1nc(C(=O)Nc2cc(C(=O)Nc3cc(C(=O)NCCCN(C)C)n(C)c3)n(C)c2)c(C(C)C)s1`, the MIC is 74.6 µM (≈ 41.5 µg/mL).

As to `COc1cccc(C(=O)Nc2nc(C(=O)Nc3cc(C(=O)Nc4cc(C(=O)NCCCN(C)C)n(C)c4)n(C)c3)c(C(C)C)s2)c1`, the minimum inhibitory concentration (MIC) was found to be 131 µM (≈ 85 µg/mL).

In another assay the test system is Staphylococcus aureus. As to the kind of experiment: Antibacterial activity against methicillin-resistant Staphylococcus aureus (MRSA) PHLS M1 strain. In kind it is functional.
Conditions: not given
In a few lines: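 Read-out is the minimum inhibitory concentration, reported in µM. Amoxycillin is tested alongside as the reference antibiotic.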
With `CC(C)n1cc(NC(=O)c2cc(NC=O)cn2C)cc1C(=O)Nc1cc(C(=O)NCCCN(C)C)n(C)c1`, the MIC turned out to be 157 µM (≈ 82.4 µg/mL).

Turning to `CC(=O)Nc1nc(C(=O)Nc2cc(C(=O)Nc3cc(C(=O)NCCCN(C)C)n(C)c3)n(C)c2)c(C(C)C)s1`, the MIC was found to be 149 µM (≈ 83.1 µg/mL).

Compound `COc1cccc(C(=O)Nc2nc(C(=O)Nc3cc(C(=O)Nc4cc(C(=O)NCCCN(C)C)n(C)c4)n(C)c3)c(C(C)C)s2)c1` returned an MIC of 32.7 µM (≈ 21.2 µg/mL).

The next assay concerns Escherichia coli. As to the kind of experiment: Antibacterial activity against Escherichia coli NCTC 9001 strain. The format is functional.
Conditions: not given
As for `CC(=O)Nc1nc(C(=O)Nc2cc(C(=O)Nc3cc(C(=O)NCCCN(C)C)n(C)c3)n(C)c2)c(C(C)C)s1`, it took 149 µM (≈ 82.9 µg/mL) to inhibit growth (MIC).

In turn, `COc1cccc(C(=O)Nc2nc(C(=O)Nc3cc(C(=O)Nc4cc(C(=O)NCCCN(C)C)n(C)c4)n(C)c3)c(C(C)C)s2)c1` displayed an MIC of 65.5 µM (≈ 42.5 µg/mL).

The subject of a further assay is Proteus vulgaris. As to the kind of experiment: Antibacterial activity against Proteus vulgaris NCTC 4175 strain. The format is functional.
Conditions: not given
In turn, `CC(C)n1cc(NC(=O)c2cc(NC=O)cn2C)cc1C(=O)Nc1cc(C(=O)NCCCN(C)C)n(C)c1` displayed an MIC of 157 µM (≈ 82.4 µg/mL).

In turn, `CC(=O)Nc1nc(C(=O)Nc2cc(C(=O)Nc3cc(C(=O)NCCCN(C)C)n(C)c3)n(C)c2)c(C(C)C)s1` returned an MIC of 149 µM (≈ 82.9 µg/mL).

Compound `CC(=O)Nc1cc(C(=O)Nc2cc(C(=O)Nc3cc(C(=O)NCCCN(C)C)n(C)c3)n(C)c2)c(C)s1` registered an MIC of 156 µM (≈ 82.3 µg/mL).

Compound `COc1cccc(C(=O)Nc2nc(C(=O)Nc3cc(C(=O)Nc4cc(C(=O)NCCCN(C)C)n(C)c4)n(C)c3)c(C(C)C)s2)c1` yielded an MIC of 65.5 µM (≈ 42.5 µg/mL).

In another assay the test system is Klebsiella aerogenes. As to the kind of experiment: Antibacterial activity against Klebsiella aerogenes WRL CN 345 strain. The following applies: Klebsiella aerogenes, WRL CN 375; read-out: MIC. The format is functional, WRL CN 375.
Take `CC(C)n1cc(NC(=O)c2cc(NC=O)cn2C)cc1C(=O)Nc1cc(C(=O)NCCCN(C)C)n(C)c1`: the MIC was determined as 39.1 µM (≈ 20.5 µg/mL).

Take `CC(=O)Nc1nc(C(=O)Nc2cc(C(=O)Nc3cc(C(=O)NCCCN(C)C)n(C)c3)n(C)c2)c(C(C)C)s1`: the MIC came out at 149 µM (≈ 82.9 µg/mL).

For the compound `CC(=O)Nc1cc(C(=O)Nc2cc(C(=O)Nc3cc(C(=O)NCCCN(C)C)n(C)c3)n(C)c2)c(C)s1`, the MIC came to 156 µM (≈ 82.3 µg/mL).

With `COc1cccc(C(=O)Nc2nc(C(=O)Nc3cc(C(=O)Nc4cc(C(=O)NCCCN(C)C)n(C)c4)n(C)c3)c(C(C)C)s2)c1`, the MIC turned out to be 32.7 µM (≈ 21.2 µg/mL).

System in the next assay: not listed separately
As to the kind of experiment: Antibacterial activity against Enterobacter cloacae NCTC 10005 strain. In kind it is functional.
Conditions: not given
`CC(=O)Nc1nc(C(=O)Nc2cc(C(=O)Nc3cc(C(=O)NCCCN(C)C)n(C)c3)n(C)c2)c(C(C)C)s1` yielded an MIC of 149 µM (≈ 82.9 µg/mL).

`COc1cccc(C(=O)Nc2nc(C(=O)Nc3cc(C(=O)Nc4cc(C(=O)NCCCN(C)C)n(C)c4)n(C)c3)c(C(C)C)s2)c1` displayed an MIC of 131 µM (≈ 85 µg/mL).

The test system of the next assay is Aspergillus niger. As to the kind of experiment: Antifungal activity against Aspergillus niger IMI17454 strain. In kind it is functional. To be noted: Aspergillus niger; read-out: MIC.
On to `CC(C)n1cc(NC(=O)c2cc(NC=O)cn2C)cc1C(=O)Nc1cc(C(=O)NCCCN(C)C)n(C)c1`, for which the MIC amounted to 157 µM (≈ 82.4 µg/mL).

As for `CC(=O)Nc1nc(C(=O)Nc2cc(C(=O)Nc3cc(C(=O)NCCCN(C)C)n(C)c3)n(C)c2)c(C(C)C)s1`, the minimal inhibitory concentration (MIC) was 149 µM (≈ 82.9 µg/mL).

Consider `CC(=O)Nc1cc(C(=O)Nc2cc(C(=O)Nc3cc(C(=O)NCCCN(C)C)n(C)c3)n(C)c2)c(C)s1`, for which the MIC was 156 µM (≈ 82.3 µg/mL).

On to `COc1cccc(C(=O)Nc2nc(C(=O)Nc3cc(C(=O)Nc4cc(C(=O)NCCCN(C)C)n(C)c4)n(C)c3)c(C(C)C)s2)c1`, for which the MIC is 131 µM (≈ 85 µg/mL).

(Values after ChEMBL document CHEMBL1137088, “Distamycin analogues with enhanced lipophilicity: synthesis and antimicrobial activity” (2004).)
